Results published in PubChem BioAssay.
Active and inactive are the calls of the source.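 Rule for the calls, unless noted: active = potentiation averaged over duplicate wells exceeding buffer-only control mean by more than 3 SD; inactive = the rest.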

Key:
[1] = nonspecific flux increase, KCNQ1-free cells – parental CHO cells, counter-screen for KCNQ1 potentiator project (AID 493006;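 active = duplicate-averaged activation above buffer control mean plus 5 SD of those controls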;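 for activation: fluorescence ratio of max minus min over baseline after K+ and Tl+ depolarization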); conditions: parental CHO-K1 cells, FluxOR thallium flux, at 10 µM; stronger effect = higher value
Method in brief: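 Material: parental CHO-K1 cells, FluxOR dye-loaded; Also added: Potassium/thallium depolarization pulse; Schedule: overnight 37 °C plating, 90 min dye, 20 min dark compound; Signal: kinetic FluxOR fluorescence, 10 s baseline, 110 s after stimulus.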

[2] = target: Potassium voltage-gated channel subfamily KQT member 1 (Homo sapiens) (UniProt P51787); test: enhancement of KCNQ1 channel thallium flux – FluxOR thallium flux, CHO cells, duplicates, confirmation (AID 493007); conditions: KCNQ1 cell line, FluxOR thallium flux fluorescence, at 10 µM; stronger effect = higher value, % of reference activator effect, buffer zero;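 for outcome: cells depolarized by a potassium plus thallium sulfate stimulus after compound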
Method in brief: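 System: KCNQ1-expressing CHO cell line; technique: kinetic thallium influx fluorescence with FluxOR dye, 10 s baseline, 110 s post-stimulus; timing: dye 90 min then compound 20 min, both at room temperature; controls: buffer-only wells as 0% and R-L3 activator as 100%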

[3] = target: Potassium voltage-gated channel subfamily KQT member 2 (Rattus norvegicus) (UniProt O88943); test: KCNQ2 thallium flux enhancement – KCNQ2-CHO-K1 cells, selectivity assay for KCNQ1 potentiator project (AID 493009;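 active = mean duplicate potentiation above the buffer control mean plus 5 SD of buffer wells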;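 note: assay conditions were tuned for KCNQ1 rather than KCNQ2 modulators; signal is max minus min fluorescence divided by baseline after thallium stimulus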); conditions: FluxOR thallium flux fluorescence, at 10 µM; stronger effect = higher value, scaled: buffer 0, activator control 100
[4] = target: Potassium voltage-gated channel subfamily KQT member 1 (Homo sapiens) (UniProt P51787); test: KCNQ1 activators by electrophysiology – IonWorks patch clamp, KCNQ1-CHO cells, orthogonal assay for KCNQ1 potentiator project, confirmation (AID 493184;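 active = current rise at least 3 SD above the untreated control mean in each of two repeat wells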); conditions: automated patch clamp current, at 10 µM; stronger effect = higher value
Method in brief: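 Test system: KCNQ1-expressing CHO cells. Medium: pH 7.4 external bath. Probe or stimulus: voltage step from -90 mV holding to +40 mV, 2,000 ms. Compound: 10 µM final, single point. Detection: automated perforated-patch electrophysiology. Read-out: percent current increase versus pre-compound level. Repeats: two replicates.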

Potassium voltage-gated channel subfamily KQT member 2 (Rattus norvegicus), sequence (O88943 whole entry, looked up): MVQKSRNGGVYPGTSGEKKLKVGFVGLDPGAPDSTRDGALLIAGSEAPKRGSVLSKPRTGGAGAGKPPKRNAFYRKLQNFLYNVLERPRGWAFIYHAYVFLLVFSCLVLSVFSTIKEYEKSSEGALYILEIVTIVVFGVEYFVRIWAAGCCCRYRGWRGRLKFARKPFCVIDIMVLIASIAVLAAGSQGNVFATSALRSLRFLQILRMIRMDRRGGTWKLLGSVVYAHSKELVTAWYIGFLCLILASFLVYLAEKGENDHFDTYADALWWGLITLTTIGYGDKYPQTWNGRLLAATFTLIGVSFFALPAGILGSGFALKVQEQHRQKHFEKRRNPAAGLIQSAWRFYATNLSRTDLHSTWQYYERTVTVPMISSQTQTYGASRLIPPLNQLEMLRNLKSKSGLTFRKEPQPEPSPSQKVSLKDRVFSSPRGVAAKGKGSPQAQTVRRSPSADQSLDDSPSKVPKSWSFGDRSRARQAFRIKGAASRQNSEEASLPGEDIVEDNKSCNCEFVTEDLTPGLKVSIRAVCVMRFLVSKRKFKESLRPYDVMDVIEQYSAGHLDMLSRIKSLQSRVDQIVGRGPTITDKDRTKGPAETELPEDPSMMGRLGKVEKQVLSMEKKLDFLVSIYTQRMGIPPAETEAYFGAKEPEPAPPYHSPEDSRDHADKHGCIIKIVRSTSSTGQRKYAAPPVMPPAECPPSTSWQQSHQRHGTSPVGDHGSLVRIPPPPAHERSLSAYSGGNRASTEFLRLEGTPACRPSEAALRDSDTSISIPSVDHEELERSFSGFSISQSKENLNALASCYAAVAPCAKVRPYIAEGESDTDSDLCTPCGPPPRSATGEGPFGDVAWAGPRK
Potassium voltage-gated channel subfamily KQT member 1 (Homo sapiens), sequence (P51787 whole entry, looked up): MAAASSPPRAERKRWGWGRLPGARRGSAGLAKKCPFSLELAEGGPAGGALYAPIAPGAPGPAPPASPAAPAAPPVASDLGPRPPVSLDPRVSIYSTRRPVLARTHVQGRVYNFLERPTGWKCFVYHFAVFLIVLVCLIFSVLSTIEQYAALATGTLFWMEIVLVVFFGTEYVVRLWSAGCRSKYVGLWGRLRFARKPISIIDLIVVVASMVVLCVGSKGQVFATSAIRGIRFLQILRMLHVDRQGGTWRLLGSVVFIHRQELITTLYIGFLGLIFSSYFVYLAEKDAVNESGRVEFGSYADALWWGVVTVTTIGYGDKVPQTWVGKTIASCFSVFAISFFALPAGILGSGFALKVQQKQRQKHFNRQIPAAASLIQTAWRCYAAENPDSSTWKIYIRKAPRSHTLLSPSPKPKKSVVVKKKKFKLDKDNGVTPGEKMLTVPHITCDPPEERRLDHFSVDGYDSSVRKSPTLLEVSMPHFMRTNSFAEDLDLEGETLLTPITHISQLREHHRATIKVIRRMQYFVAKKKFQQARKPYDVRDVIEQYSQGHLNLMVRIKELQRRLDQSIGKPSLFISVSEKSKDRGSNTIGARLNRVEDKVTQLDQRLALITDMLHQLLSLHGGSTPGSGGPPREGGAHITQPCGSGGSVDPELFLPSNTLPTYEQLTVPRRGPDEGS

Compound | activation [1] | potentiation [2] | potentiation [3] | outcome [4] | outcome [1] | outcome [2] | outcome [3]
O=C(/C=C/c1ccccc1Cl)c1ccccc(=O)c1O | 214% (active) | 134% (active) | 374% (active) | inactive | – | – | –
CCCc1cc(=O)n2[nH]c(C)c(-c3ccc(Cl)cc3)c2n1 | 180% (active) | 23% (active) | 172% (active) | inactive | – | – | –
CCNc1nc(NCC)n2c(SCC(=O)Nc3ccc(F)cc3)nnc2n1 | – | – | – | inactive | inactive | inactive | inactive
CCC(=O)NC(=Nc1nc2ccccc2s1)NC(=O)CC | – | – | – | inactive | inactive | inactive | inactive
COc1ccc(Cc2nnc(NC(=O)C3CC(=O)N(c4ccccc4)C3)s2)cc1OC (stereo not given) | – | – | – | inactive | inactive | inactive | inactive
Oc1c(Cl)cc(Cl)cc1/C=N/c1nccs1 | 174% (active) | – | – | inactive | – | inactive | inactive
CCC(C(=O)OCC(=O)NC(=O)NC(C)(C)C)c1ccccc1 (stereo not given) | – | – | – | inactive | inactive | inactive | inactive
COc1cccc(OC)c1OCCOCCN1CCN(C)CC1 | – | – | – | inactive | inactive | inactive | inactive
Oc1c(Br)cc(Br)cc1C=NCc1ccc(F)cc1 | 153% (active) | – | 146% (active) | inactive | – | inactive | –
CC(C)c1ccc(/C=C2\SC(N3CCOCC3)=NC2=O)cc1 | – | – | 146% (active) | inactive | inactive | inactive | –
Cc1cccc(C(=O)NC(=S)N2CCc3ccccc3C2)c1 | 197% (active) | 99% (active) | 256% (active) | inactive | – | – | –
COc1ccc(NC2=NC3(CCCCC3)N=C(N)N2)cc1 | – | – | – | inactive | inactive | inactive | inactive
Cc1cc(-c2csc3nc[nH]c(=S)c23)cc(C)c1C | 286% (active) | 255% (active) | 408% (active) | inactive | – | – | –
CSC(C(=O)c1cc2ccccc2o1)c1ccccc1 (stereo not given) | – | – | – | inactive | inactive | inactive | inactive
O=C(C1=C(O)C(=O)N(CC2CCCO2)C1c1ccc(Cl)cc1Cl)c1ccco1 (stereo not given) | – | – | – | inactive | inactive | inactive | inactive
O=C(C1CCCCC1)N1CCCC(c2nc3c(nnn3Cc3ccccc3)c(=O)[nH]2)C1 (stereo not given) | – | – | – | inactive | inactive | inactive | inactive
OC1(c2ccc(Br)cc2)CCNCC1 | – | – | – | inactive | inactive | inactive | inactive
S=c1[nH]cc(Cc2ccccc2)s1 | 205% (active) | 28.5% (active) | 216% (active) | inactive | – | – | –
Cc1cc(N=Cc2cc(Br)ccc2O)no1 | 144% (active) | – | – | inactive | – | inactive | inactive
COc1ccc(C(=O)O/N=C(\N)c2ccccc2Cl)cc1OC | – | – | – | inactive | inactive | inactive | inactive

Compound | activation [1] | potentiation [2] | potentiation [3] | outcome [4] | outcome [1] | outcome [2] | outcome [3]
Cc1nc2ccccn2c1C(=O)N/N=C/c1ccccc1 | – | – | – | inactive | inactive | inactive | inactive
CCC(C)(C)NC(=O)C(c1ccncc1)N(Cc1cccs1)C(=O)Cn1nnc2ccccc21 (stereo not given) | – | – | – | inactive | inactive | inactive | inactive
COc1ccc(CN(C)C(=O)c2ccc3ccccc3n2)cc1F | – | – | – | inactive | inactive | inactive | inactive
CN1c2ccccc2C(O)=C(C(=S)Nc2ccc(Cl)cc2)S1(=O)=O | 139% (active) | – | 146% (active) | inactive | – | inactive | –
Cn1c(SCc2ccc(C#N)cc2Cl)nc2ccccc21 | – | – | – | inactive | inactive | inactive | inactive
CC1CN(c2nc(-c3ccc(Br)cc3)nnc2-c2ccccc2)CC(C)N1 (stereo not given) | – | – | – | inactive | inactive | inactive | inactive
O=C(Nc1cccc(NC(=O)c2c(F)cccc2F)n1)c1c(F)cccc1F | – | – | – | inactive | inactive | inactive | inactive
Cc1ccc(-c2nc3ccccc3c(=O)n2O)cc1 | 169% (active) | 19% (active) | 171% (active) | inactive | – | – | –
CC(C)(C)c1ccc(C(=O)NC(=S)Nc2nc3c(s2)CCCC3)cc1 | 210% (active) | 91% (active) | 217% (active) | inactive | – | – | –
CSc1nc(-c2ccccc2)[nH]c(=S)c1C(C)=O | 520% (active) | 138% (active) | 474% (active) | inactive | – | – | –
O=C(NC(=S)N1CCN(c2ccc([N+](=O)[O-])cc2Cl)CC1)c1ccco1 | – | – | – | inactive | inactive | inactive | inactive
Cc1ccccc1OCc1nnc(SCCN2CCCC2)n1-c1ccccc1 | – | – | – | inactive | inactive | inactive | inactive
CCOC(=O)C1=NN(C(=O)c2ccccc2)C(O)(c2ccc(C)cc2)C1 (stereo not given) | 141% (active) | 49.5% (active) | 216% (active) | inactive | – | – | –
O=C(CN1CCOCC1)N1CCN(c2nnc(-c3ccccc3)c3ccccc23)CC1 | – | – | – | inactive | inactive | inactive | inactive
CC(=O)c1ccc(N2CCN(C(=O)c3ccc(NC(=O)C4CCCO4)cc3)CC2)cc1 (stereo not given) | – | – | – | inactive | inactive | inactive | inactive
O=C(CCc1ccccc1)Nc1nccs1 | – | – | – | inactive | inactive | inactive | inactive
O=c1c2c3c(sc2[nH]c(=S)n1Cc1ccco1)CCC3 | 264% (active) | 108% (active) | 289% (active) | inactive | – | – | –
CC(C)COn1c(=S)[nH]c2ccccc2c1=O | 164% (active) | – | 198% (active) | inactive | – | inactive | –
CCOC(=O)C1CCN(C(=O)c2c(C)oc3c2C(=O)c2ccccc2C3=O)CC1 | – | – | – | inactive | inactive | inactive | inactive
O=C(NC(=S)N1CCc2ccccc21)c1ccccc1 | 308% (active) | 162% (active) | 366% (active) | inactive | – | – | –

Compound | activation [1] | potentiation [2] | potentiation [3] | outcome [4] | outcome [1] | outcome [2] | outcome [3]
O=C(CSc1nc2cc(Cl)ccc2s1)c1cc2ccccc2o1 | – | – | – | inactive | inactive | inactive | inactive
O=C1c2ccccc2NC(c2ccccc2O)N1O (stereo not given) | 248% (active) | 82% (active) | 262% (active) | inactive | – | – | –
CCOC(=O)c1sc2nc(C)nc(SCC(=O)N(C)C3CCS(=O)(=O)C3)c2c1C (stereo not given) | – | 17.5% (active) | 142% (active) | inactive | inactive | – | –
Oc1[nH]c2ccc(Br)cc2c1N=NC(=S)Nc1ccc(F)cc1 | – | 43.5% (active) | 160% (active) | inactive | inactive | – | –
C/C(=N\Nc1nc2ccccc2[nH]1)c1ccc(Cl)s1 | – | – | 156% (active) | inactive | inactive | inactive | –
Cc1cc(C)n(-c2nc(NCCN(C)C)c3c4c(sc3n2)COC(C)(C)C4)n1 | – | – | – | inactive | inactive | inactive | inactive
O=c1oc2cc(OCCO)ccc2c2c1CCCC2 | – | – | – | inactive | inactive | inactive | inactive
Cn1c(=O)nc2n(Cc3ccccc3)c3ccccc3cc-2c1=O | – | – | – | inactive | inactive | inactive | inactive
O=c1[nH]c(C(Cl)(Cl)Cl)nc2ccc3ccccc3c12 | 166% (active) | 50% (active) | 202% (active) | inactive | – | – | –
CCCCNC(=O)/C(C#N)=C/c1ccc2c(c1)OCCO2 | – | 18.5% (active) | – | inactive | inactive | – | inactive
C/C(=N/NC(=S)Nc1cccc(C)c1)c1cccc([N+](=O)[O-])c1 | – | 44.5% (active) | – | inactive | inactive | – | inactive
Cc1ccc(OCC(=O)NCCCNC(=O)c2ccncc2)cc1C | – | – | – | inactive | inactive | inactive | inactive
CCN(CC)S(=O)(=O)c1cc(OC)ccc1N=Nc1ccc(O)c2ncccc12 | – | 37.5% (active) | 148% (active) | inactive | inactive | – | –
Cc1ccc(-c2csc(NC(=S)NC(=O)c3ccco3)n2)cc1 | 180% (active) | 71% (active) | 164% (active) | inactive | – | – | –
CCn1nc(C)c(NC(=O)c2cnn3c(C(F)F)cc(-c4ccccc4)nc23)c1C | – | – | – | inactive | inactive | inactive | inactive
CC1CCC(n2c(=S)[nH]c3ccccc3c2=O)CC1 (stereo not given) | 234% (active) | 70% (active) | 243% (active) | inactive | – | – | –
Fc1cccc(/C=N/NC(=S)Nc2ccccc2Cl)c1 | – | 41.5% (active) | 158% (active) | inactive | inactive | – | –
CCc1ccccc1NC(=O)C1CCN(C(=O)N2CCOc3ccccc32)CC1 | – | – | – | inactive | inactive | inactive | inactive
Oc1c(N=NC(=S)Nc2ccccc2F)c2ccccc2n1Cc1ccc(F)cc1 | – | 19.5% (active) | – | inactive | inactive | – | inactive
CC(C)(C)NC(=O)C(=O)NNC(=O)c1ccc(C(C)(C)C)cc1 | 341% (active) | 112% (active) | 352% (active) | inactive | – | – | –
